Data as given in ChEMBL document CHEMBL1153939, “Novel antagonists of serotonin-4 receptors: synthesis and biological evaluation of pyrrolothienopyrazines” (Bioorg Med Chem, 2009).

Columns and labels:
Mus musculus [1] = assay: Antinociceptive activity against acetic acid-induced writhing in NMRI mouse assessed as number of stretches at 0.01 mg/kg, ip by writhing test; type: functional; conditions: route intraperitoneal
Summary of the method: (§1)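 Groups of 8 male NMRI mice (20–24 g). Compound or reference given ip in saline (10 mL/kg) 15 min before ip 0.6% aqueous acetic acid (10 mL/kg). Stretches (back arching, pelvic rotation, hind-limb extension) counted over 10 min, beginning 10 min after acid. ANOVA + Fisher PLSD versus control.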

Mus musculus [2] = assay: Antinociceptive activity against acetic acid-induced writhing in NMRI mouse assessed as number of stretches at 0.1 mg/kg, ip by writhing test; type: functional; conditions: route intraperitoneal; summary of the method: as §1
Mus musculus [3] = assay: Antinociceptive activity against acetic acid-induced writhing in NMRI mouse assessed as number of stretches at 1 mg/kg, ip by writhing test; type: functional; conditions: route intraperitoneal; summary of the method: as §1
[4] = biological target: T1, 5-hydroxytryptamine receptor 3A (Homo sapiens, UniProt P46098); assay: Binding affinity at 5HT3 receptor
T1 sequence (P46098 whole entry): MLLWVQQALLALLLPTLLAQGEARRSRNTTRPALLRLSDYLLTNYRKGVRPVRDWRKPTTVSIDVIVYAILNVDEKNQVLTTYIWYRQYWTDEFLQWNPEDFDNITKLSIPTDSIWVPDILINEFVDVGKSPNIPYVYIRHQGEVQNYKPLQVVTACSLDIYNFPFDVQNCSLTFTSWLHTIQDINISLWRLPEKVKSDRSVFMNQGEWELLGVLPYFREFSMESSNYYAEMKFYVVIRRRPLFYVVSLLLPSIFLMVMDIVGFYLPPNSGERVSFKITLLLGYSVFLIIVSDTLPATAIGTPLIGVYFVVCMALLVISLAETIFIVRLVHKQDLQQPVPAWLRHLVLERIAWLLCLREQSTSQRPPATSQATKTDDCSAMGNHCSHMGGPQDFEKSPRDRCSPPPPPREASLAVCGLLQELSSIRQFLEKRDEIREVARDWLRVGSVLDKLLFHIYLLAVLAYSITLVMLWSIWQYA

[5] = biological target: 5-hydroxytryptamine receptor 4 (Homo sapiens, UniProt Q13639); assay: Binding affinity at 5HT4 receptor
[6] = biological target: 5-hydroxytryptamine receptor 4 (Cavia porcellus, UniProt O70528); assay: Displacement of [3H]GR-113808 from 5HT4 receptor in guinea pig striatum membrane; type: cell membranes
Summary of the method: (§2)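 Guinea pig membranes (15 µg protein/mL) incubated 30 min at 37 °C with 0.6 nM [3H]GR113808 in 50 mM HEPES, pH 7.4, with fixed test concentrations. Nonspecific binding defined with 10 µM serotonin.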

[7] = biological target: T1, 5-hydroxytryptamine receptor 3A; assay: Displacement of [3H]granisetron form 5HT3 receptor in hybrid […] cells; type: cell-based
Summary of the method: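 NG108-15 cell membranes (0.5 mg protein/mL) incubated 60 min at 25 °C with 1 nM [3H]granisetron in 50 mM Tris-HCl, pH 7.4, plus 25 mM NaCl. Percent inhibition measured at 10^-6 and 10^-7 M; for some compounds Ki calculated from 8–10-point inhibition curves (Ki ± SEM).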

Mus musculus [8] = assay: Analgesic activity in NMRI mouse assessed as reaction time taken to lick fore paw at 8 mg/kg, ip after 15 mins of administration by hot plate test; type: functional; conditions: route intraperitoneal
Summary of the method: (§3)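 Hot plate at 55 °C, male NMRI mice (20–24 g), groups of 10. Drug given ip in saline (10 mL/kg). Baseline latency to forepaw licking taken twice before dosing, and mice had to respond within 4–12 s. Latency read at 15 and 30 min after injection, with a 30 s cutoff. Data as mean ± SEM, ANOVA plus Fisher PLSD.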

Mus musculus [9] = assay: Analgesic activity in NMRI mouse assessed as reaction time taken to lick fore paw at 8 mg/kg, ip after 30 mins of administration by hot plate test; type: functional; conditions: route intraperitoneal; summary of the method: as §3
Mus musculus [10] = assay: Antinociceptive activity against acetic acid-induced writhing in NMRI mouse assessed as number of stretches at 30 mg/kg, ip by writhing test; type: functional; conditions: route intraperitoneal; summary of the method: as §1
Mus musculus [11] = assay: Inhibition of scopolamine-induced immediate working memory deficit in NMRI mouse at 1 mg/kg, ip by Y-maze test relative to control; type: functional; set-up: scale not given: the % may be the effect or the level left; conditions: route intraperitoneal
Summary of the method: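 Spontaneous alternation in male NMRI mice. Scopolamine 1 mg/kg ip in saline induces the working-memory deficit; groups are saline+saline, saline+scopolamine, drug+saline and drug+scopolamine. Alternation % = actual alternations/(total arm entries − 2) × 100. ANOVA plus Fisher PLSD, p<0.05.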

Mus musculus [12] = assay: Acute toxicity in NMRI mouse assessed as behavioral changes at 5 mg/kg, ip by CNS activity test; type: organism-based, Central nervous system; set-up: dose 5 mg/kg, route intraperitoneal; conditions: in vivo
Summary of the method: (§4)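 Male NMRI mice (20–24 g) given ip drug in saline (10 mL/kg), groups of 4. Behavioural and neurological changes scored against controls by a standardized observation technique at 30 min, 3 h and 24 h post-dose. Approximate LD50 derived from deaths counted at 24 h.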

Mus musculus [13] = assay: Acute toxicity in NMRI mouse assessed as behavioral changes at 25 mg/kg, ip by CNS activity test; type: organism-based, Central nervous system; set-up: dose 25 mg/kg, route intraperitoneal; conditions: in vivo; summary of the method: as §4
Mus musculus [14] = assay: Antinociceptive activity against acetic acid-induced writhing in NMRI mouse assessed as number of stretches at 5 mg/kg, ip by writhing test; type: functional; conditions: route intraperitoneal; summary of the method: as §1
[15] = biological target: 5-hydroxytryptamine receptor 4 (Cavia porcellus) (UniProt O70528); assay: Displacement of [3H]GR-113808 from 5HT4 receptor in guinea pig striatum membrane at 10 nM; type: cell membranes; summary of the method: as §2
[16] = biological target: T2, 5-hydroxytryptamine receptor 1A (Homo sapiens, UniProt P08908); assay: Displacement of [3H]8OH-DPAT from human recombinant 5HT1A receptor
T2 sequence (P08908 whole entry): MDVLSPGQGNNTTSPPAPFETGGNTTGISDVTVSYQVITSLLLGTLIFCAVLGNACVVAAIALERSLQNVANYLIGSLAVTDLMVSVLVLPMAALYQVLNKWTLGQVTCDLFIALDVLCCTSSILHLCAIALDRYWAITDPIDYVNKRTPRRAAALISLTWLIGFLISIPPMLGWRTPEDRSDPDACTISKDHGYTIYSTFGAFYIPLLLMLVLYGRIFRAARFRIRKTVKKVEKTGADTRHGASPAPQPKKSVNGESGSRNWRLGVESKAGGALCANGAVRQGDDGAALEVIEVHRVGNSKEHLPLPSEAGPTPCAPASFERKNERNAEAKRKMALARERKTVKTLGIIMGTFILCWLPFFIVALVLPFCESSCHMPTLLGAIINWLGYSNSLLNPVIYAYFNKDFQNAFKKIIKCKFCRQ

[17] = biological target: 5-hydroxytryptamine receptor 2A (Homo sapiens, UniProt P28223); assay: Displacement of [3H]ketanserin form human recombinant 5HT2A receptor
[18] = biological target: 5-hydroxytryptamine receptor 2B (Homo sapiens, UniProt P41595); assay: Displacement of [3H]mesulergine from human recombinant 5HT2B receptor
[19] = biological target: T3, 5-hydroxytryptamine receptor 2C (Homo sapiens, UniProt P28335); assay: Displacement of [3H]mesulergine from human recombinant 5HT2C receptor
T3 sequence (P28335 whole entry): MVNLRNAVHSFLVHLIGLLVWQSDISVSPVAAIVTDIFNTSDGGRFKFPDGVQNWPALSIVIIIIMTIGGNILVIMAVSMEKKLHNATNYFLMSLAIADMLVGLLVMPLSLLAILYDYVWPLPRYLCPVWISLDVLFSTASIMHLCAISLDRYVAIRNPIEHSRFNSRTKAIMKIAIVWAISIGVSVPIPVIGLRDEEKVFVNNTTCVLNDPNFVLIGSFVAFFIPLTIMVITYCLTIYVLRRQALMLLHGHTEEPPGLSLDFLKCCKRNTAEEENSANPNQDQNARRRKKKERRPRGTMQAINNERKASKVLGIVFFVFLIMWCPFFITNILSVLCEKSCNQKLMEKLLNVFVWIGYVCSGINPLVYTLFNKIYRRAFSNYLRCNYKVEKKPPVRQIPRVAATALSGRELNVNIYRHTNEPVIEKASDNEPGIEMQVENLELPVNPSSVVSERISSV

[20] = biological target: T1, 5-hydroxytryptamine receptor 3A; assay: Displacement of [3H]granisetron from human recombinant 5HT3 receptor
[21] = biological target: 5-hydroxytryptamine receptor 6 (Homo sapiens, UniProt P50406); assay: Displacement of [3H]LSD form human recombinant 5HT6 receptor
Summary of the method: (§5)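 Membranes from sf9 cells expressing human 5-HT6 (14 µg/mL) or 5-HT7 (38 µg/mL) incubated 90 min at 27 °C with 2 nM [3H]LSD in 50 mM Tris-HCl containing 10 mM MgSO4 and 0.5 mM EDTA. Nonspecific binding defined with clozapine (10 and 250 µM).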

[22] = biological target: 5-hydroxytryptamine receptor 7 (Homo sapiens, UniProt P34969); assay: Displacement of [3H]LSD form human recombinant 5HT7 receptor; summary of the method: as §5
[23] = biological target: 5-hydroxytryptamine receptor 4 (Cavia porcellus) (UniProt O70528); assay: Displacement of [3H]GR-113808 from 5HT4 receptor in guinea pig striatum membrane at 1 uM; type: cell membranes; summary of the method: as §2

Chain of 5-hydroxytryptamine receptor 4 (Cavia porcellus, UniProt O70528) (O70528 whole entry): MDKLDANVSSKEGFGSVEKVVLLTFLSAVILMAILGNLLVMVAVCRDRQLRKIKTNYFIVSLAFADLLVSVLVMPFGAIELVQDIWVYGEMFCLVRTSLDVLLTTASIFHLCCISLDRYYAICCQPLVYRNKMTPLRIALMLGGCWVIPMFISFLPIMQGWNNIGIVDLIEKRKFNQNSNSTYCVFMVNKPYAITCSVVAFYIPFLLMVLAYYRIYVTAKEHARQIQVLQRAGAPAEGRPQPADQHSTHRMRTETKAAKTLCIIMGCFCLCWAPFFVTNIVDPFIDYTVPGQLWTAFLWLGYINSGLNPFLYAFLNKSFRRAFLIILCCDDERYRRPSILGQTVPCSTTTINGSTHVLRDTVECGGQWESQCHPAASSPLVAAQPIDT
Chain of 5-hydroxytryptamine receptor 4 (Cavia porcellus) (O70528 whole entry): as above
Chain of 5-hydroxytryptamine receptor 6 (P50406 whole entry): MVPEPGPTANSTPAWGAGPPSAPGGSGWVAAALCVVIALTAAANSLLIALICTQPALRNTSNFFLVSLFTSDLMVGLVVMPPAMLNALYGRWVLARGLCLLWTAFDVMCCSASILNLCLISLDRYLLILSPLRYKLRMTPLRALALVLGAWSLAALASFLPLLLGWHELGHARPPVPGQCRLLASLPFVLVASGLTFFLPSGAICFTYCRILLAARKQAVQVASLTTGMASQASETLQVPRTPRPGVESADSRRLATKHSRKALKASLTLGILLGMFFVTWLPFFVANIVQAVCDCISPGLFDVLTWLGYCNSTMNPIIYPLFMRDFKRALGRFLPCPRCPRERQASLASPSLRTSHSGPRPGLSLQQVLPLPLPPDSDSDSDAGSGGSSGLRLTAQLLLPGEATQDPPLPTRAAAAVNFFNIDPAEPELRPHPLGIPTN
Chain of 5-hydroxytryptamine receptor 4 (Homo sapiens, UniProt Q13639) (Q13639 whole entry): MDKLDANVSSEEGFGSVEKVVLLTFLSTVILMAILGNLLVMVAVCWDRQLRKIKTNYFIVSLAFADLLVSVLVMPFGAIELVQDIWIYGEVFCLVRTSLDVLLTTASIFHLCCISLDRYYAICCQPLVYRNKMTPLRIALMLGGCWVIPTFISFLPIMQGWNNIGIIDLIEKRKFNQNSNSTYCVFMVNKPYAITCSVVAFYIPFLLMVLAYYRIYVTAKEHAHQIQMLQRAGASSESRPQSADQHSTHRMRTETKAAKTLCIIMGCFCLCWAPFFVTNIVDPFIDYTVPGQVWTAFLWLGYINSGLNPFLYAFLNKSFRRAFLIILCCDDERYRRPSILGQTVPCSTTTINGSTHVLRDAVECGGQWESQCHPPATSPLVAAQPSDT
Chain of 5-hydroxytryptamine receptor 2A (P28223 whole entry): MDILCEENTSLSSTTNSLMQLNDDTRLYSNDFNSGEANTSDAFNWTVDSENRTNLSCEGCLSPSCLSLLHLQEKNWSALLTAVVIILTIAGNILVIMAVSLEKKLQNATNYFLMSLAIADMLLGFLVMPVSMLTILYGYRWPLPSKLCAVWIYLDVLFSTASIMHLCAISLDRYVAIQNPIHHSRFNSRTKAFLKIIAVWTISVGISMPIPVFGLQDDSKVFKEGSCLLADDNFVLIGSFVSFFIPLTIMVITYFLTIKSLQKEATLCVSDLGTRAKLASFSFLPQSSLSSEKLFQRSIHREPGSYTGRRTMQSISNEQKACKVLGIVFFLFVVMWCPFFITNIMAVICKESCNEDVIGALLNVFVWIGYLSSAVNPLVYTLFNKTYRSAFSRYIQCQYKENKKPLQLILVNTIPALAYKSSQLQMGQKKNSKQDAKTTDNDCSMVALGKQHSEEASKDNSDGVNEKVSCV
Chain of 5-hydroxytryptamine receptor 7 (P34969 whole entry): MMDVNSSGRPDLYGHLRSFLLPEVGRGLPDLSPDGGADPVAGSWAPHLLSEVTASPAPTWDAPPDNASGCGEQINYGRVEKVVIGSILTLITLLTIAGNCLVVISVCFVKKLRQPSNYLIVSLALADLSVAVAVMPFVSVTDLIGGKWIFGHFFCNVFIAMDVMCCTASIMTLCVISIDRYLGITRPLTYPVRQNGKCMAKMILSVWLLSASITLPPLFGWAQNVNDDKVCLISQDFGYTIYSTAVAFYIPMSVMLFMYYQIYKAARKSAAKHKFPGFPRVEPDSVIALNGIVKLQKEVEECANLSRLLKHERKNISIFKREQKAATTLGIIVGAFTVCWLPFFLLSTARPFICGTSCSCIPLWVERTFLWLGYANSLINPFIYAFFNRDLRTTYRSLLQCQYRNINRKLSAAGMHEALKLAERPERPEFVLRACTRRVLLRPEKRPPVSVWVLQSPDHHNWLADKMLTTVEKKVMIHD
Chain of 5-hydroxytryptamine receptor 2B (P41595 whole entry): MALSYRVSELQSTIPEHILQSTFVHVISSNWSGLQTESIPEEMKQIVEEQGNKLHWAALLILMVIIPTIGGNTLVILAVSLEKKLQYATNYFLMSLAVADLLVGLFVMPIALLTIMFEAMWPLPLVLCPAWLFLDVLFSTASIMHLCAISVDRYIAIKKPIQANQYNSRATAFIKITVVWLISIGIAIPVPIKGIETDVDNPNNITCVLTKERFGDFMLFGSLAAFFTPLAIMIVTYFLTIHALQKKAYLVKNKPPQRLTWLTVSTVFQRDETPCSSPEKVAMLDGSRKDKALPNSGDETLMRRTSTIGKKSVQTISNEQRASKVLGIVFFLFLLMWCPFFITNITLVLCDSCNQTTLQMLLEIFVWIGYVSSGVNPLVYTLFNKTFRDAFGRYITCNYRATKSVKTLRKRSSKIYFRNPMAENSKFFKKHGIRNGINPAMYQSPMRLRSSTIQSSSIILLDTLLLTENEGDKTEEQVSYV

`Cn1cc(C(=O)OCC2CCN(CCNS(C)(=O)=O)CC2)c2ccccc21` showed an Activity (Mus musculus [1]) of 21.1, an Activity (Mus musculus [2]) of 14.8 and an Activity (Mus musculus [3]) of 14.3. The Ki [4] was over 10000 nM and the Ki [5] was 0.158 nM.
Work on `c1ccc(CN2CCN(c3nc4ccsc4n4cccc34)CC2)cc1` yielded an IC50 [6] of over 10000 nM and an IC50 [7] of 1.41 nM.
For `CN1CC[C@]23c4c5ccc(O)c4O[C@H]2[C@@H](O)C=C[C@H]3[C@H]1C5` [MORPHINE], the Time (Mus musculus [8]) was 30 s and the Time (Mus musculus [9]) was 26 s.
`CC(=O)Oc1ccccc1C(=O)O` [ASPIRIN] was tested, and the Activity (Mus musculus [10]) was 8.3.
Molecule `COC(=O)C1=CCCN(C)C1` [ARECOLINE] has an Activity (Mus musculus [11]) of 64%.
In the case of `OCCN1CCN(CCCN2c3ccccc3Sc3ccc(Cl)cc32)CC1` [PERPHENAZINE], the Activity (Mus musculus [12]) is reported as “Toxic”.
Molecule `COc1[nH]c2ccc(F)cc2c1C(=O)OCC1CCN(CCNS(C)(=O)=O)CC1` has an Activity (Mus musculus [1]) of 19.1, an Activity (Mus musculus [2]) of 13.2 and an Activity (Mus musculus [3]) of 12.9.
With `COC(=O)C(c1ccccc1)C1CCCCN1` (configuration not stated) [METHYLPHENIDATE] the Activity (Mus musculus [13]) was “Toxic”.
Work on `CN1C(C(=O)Nc2ccccn2)=C(O)c2ccccc2S1(=O)=O` [PIROXICAM] yielded an Activity (Mus musculus [14]) of 2.2.
For `CCN1CCC(COc2nc3ccsc3n3cccc23)CC1`, the inhibition [15] was 42%, the Ki [6] was 19.1 nM and the IC50 [16] was over 100000 nM. For the same molecule, the IC50 [17] was 8130 nM, the IC50 [18] was 9.77 nM and the IC50 [19] was 5620 nM. For the same molecule, the IC50 [20] was over 1000 nM, the IC50 [21] was over 10000 nM and the IC50 [22] was over 1000 nM. The inhibition [23] was 84%.
